Assay results from the RNAGym collection of RNA variant scans (doi:10.1126/science.aae0568).
This sample holds only a part of the variants without activity.

B1: tRNA (parent)
chain: GUUCCGUUGGCGUAAUGGUAACGCGUCUCCCUCCUAAGGAGAAGACUGCGGGUUCGAGUCCCGUACGGAACG

Variants of: B1
Assay: yeast fitness relative to wild type (ratio to wild type); higher = fitter; tRNA-Arg(CCU), competitive growth, 37 C, YPD
Outline: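 Variants of the tRNA-Arg(CCU) gene were chemically synthesised with a 3% per-site mutation rate across 69 sites and placed at the native genomic locus in Saccharomyces cerevisiae. Six parallel replicates of the pooled strains were competed in YPD at 37°C for 24 hours, and gene amplicons from the start and end populations were read by 100-nucleotide paired-end sequencing. Darwinian fitness relative to wild type was derived from changes in genotype frequencies. Genotypes required ≥ 100 starting reads, and estimates < 0.5 were set to 0.5.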

Row | Variant | yeast fitness
1 | GUUCCGUUGGGGUUAUGGUAACGAGUCUCCCUCCUAAGGAGAAGACUGCGGGUUCGAGUCACGUACGGAACG [C11G A14U C24A C61A] | ≤ 0.5
2 | GUUCCGUUGGGGUUAUGGUAACGCGUCUCCCUCAUAAGGAGAAGACUGCGGGUUCGAGUCCCGUACGGAACG [C11G A14U C34A] | 0.528
3 | GUUCCGUUGGGGUUAUGGUAACGCGUCUCCCUCAUAAGGAGAAGACUGCGGGUUCGGGUCCCGUACGGAACG [C11G A14U C34A A57G] | 0.642
4 | GUUCCGUUGGGGUUAUGGUAACGCGUCUCCCUCAUAAGGAGAAGACUGCGGGUUCGAGUCCCGUACGGCACG [C11G A14U C34A A69C] | ≤ 0.5
5 | GUUCCGUUGGGGUUAUAGUAACGCGUCUCCCUCCUGAGGAAAAGACUGCGGGUUGGAGUCACGUACGGAACG [C11G A14U G17A A36G G41A C55G C61A] | ≤ 0.5
6 | GUUCCGUUGGGGUUAUGGUAACGCGUCUCCCUCCUAAGGAGAAGACUCCGGGUUCGAGUCCCGUACGGAACG [C11G A14U G48C] | 0.58
7 | GUUCCGUUGGGGUACUGGUAACGCGUCUCCCUCCUAAGGAGAAGCCUGCGGGUUCGAGUCCCGUACGGAACG [C11G A15C A45C] | ≤ 0.5
8 | GUUCCGUUGGGGUACUGGUAACGCGUCUCCCUCCUAAGGAGAAGACUGCGGGUUCGAGUCCCGUACGGACCG [C11G A15C A70C] | ≤ 0.5
9 | GUUCCGUUGGGGUACUGGUAACGCGUCUCUCUCCUAAGGAGAAGACUGCGGGAUCGAGUCGCGUACGGAACG [C11G A15C C30U U53A C61G] | ≤ 0.5
10 | GUUCCGUUGGGGUACUGGUAACGCGUCUCCCUCCUAAGGAGAAGACUGCGGGUUCGAGUCCGGUACGGAACG [C11G A15C C62G] | ≤ 0.5
11 | GUUCCGUUGGGGUACUACUAACGCGUCUCCCUCCUAAGGAGAAGACUGCGGGUUCGAGUCCCGUACGGAACG [C11G A15C G17A G18C] | ≤ 0.5
12 | GUUCCGUUGGGGUACUGAUAACGCGUCUCGCUCCUAAGGAGAAGACGGCGGGUUCGAGUCCCGUACAGAACG [C11G A15C G18A C30G U47G G67A] | 0.656
13 | GUUCCGUUGGGGUACUGGUAACGCGUCUCCCUCCUAAGGAGAAGACUGCCGGUUCGAGUCCCGUACGGAACG [C11G A15C G50C] | ≤ 0.5
14 | GUUCCGUUGGGGUAGUGGUAAAGCGACUCCCUCCUAAGGUGAAGACUGCGGGUUCGAGUCCAGUACGGAACG [C11G A15G C22A U26A A40U C62A] | 0.638
15 | GUUCCGUUGGGGUAGUGGUAAAGCGACUCCCUCCUAAGGUGAAGACUGCGGGUCCGAGUCCAGUACGGAACG [C11G A15G C22A U26A A40U U54C C62A] | ≤ 0.5
16 | GUUCCGUUGGGGUAGUGGUAAAGCGACUCCCUCCUAAGGAGAAGACUGCGGGUUGGAGUCCCGUACGGAACG [C11G A15G C22A U26A C55G] | ≤ 0.5
17 | GUUCCGUUGGGGUAGUGGUAACGCGUCUCCCUGCUAGGGAGAAGACUGCGGGUACGAGUCCCGUACGGAACG [C11G A15G C33G A37G U54A] | ≤ 0.5
18 | GUUCCGUUGGGGUAGUGGUAACGCGACUCCCACCUAAAGCGAAGACUGCGGAUUCGAGUCCCGUACGGAACG [C11G A15G U26A U32A G38A A40C G52A] | ≤ 0.5
19 | GUUCCGUUGGGGUAGUGGUAACGCGGCUCCCUCCUAAGGAGAAAACUGCGGGUUCGAGUCCCGUACGGAACG [C11G A15G U26G G44A] | ≤ 0.5

Row | Variant | yeast fitness
20 | GUUCCGUUGGGGUAUUGGUAACGCGUCUCCCUCCUAAGGAGAAGACUGCGGGUUCGAGUCCCGUACGGAACG [C11G A15U] | 0.594
21 | GUUCCGUUGGGGUAUUGGUAGCGCGUCUCCCUCCUAACGAGAAGACUGCGGGUUCGAGUCCCGUACGGAACG [C11G A15U A21G G38C] | 0.604
22 | GUUCCGUUGGGGUAUUGGUAACGCGUCUCCCUCCUUAGGAGAAGACUGCGGGUUCGAGUCCCGUACGGAACG [C11G A15U A36U] | ≤ 0.5
23 | GUUCCGUUGGGGUAUUGGUAACGCGUCUCCCUCCUUAGGAGAAGACUGCGGGUUCGAGUCCCGUAUGGAACG [C11G A15U A36U C66U] | ≤ 0.5
24 | GUUCCGUUGGGGUAUUGGUAAUGCGUCUCCCCCCUAAGGAGGAGACUGCGGGUUCGAGUCCCGUACGGAACG [C11G A15U C22U U32C A42G] | ≤ 0.5
25 | GUUCCGUUGGGGUAUUGGUAACGGGUCUCCCUCCUAAGGGGAAGACUGCGGGUUCGAGUCCCGUACGGAACG [C11G A15U C24G A40G] | ≤ 0.5
26 | GUUCCGUUGGGGUAUUGGUAACGGGUCUCCCUCCUAAGGGGAAGACUGCGGGUUCGAGUCCUGUACGGAACG [C11G A15U C24G A40G C62U] | ≤ 0.5
27 | GUUCCGUUGGGGUAUUGGUAACGGGUCUCCCUCCUAAGGGGAAGACUGCGGGUUCGAGUCCUGUACGGACCG [C11G A15U C24G A40G C62U A70C] | 0.614
28 | GUUCCGUUGGGGUAUUGGUAACGGGUCUCCCUCCUAAGGGGAAGACUGCGAGUUCGAGUUCCGUACAGAACG [C11G A15U C24G A40G G51A C60U G67A] | ≤ 0.5
29 | GUUCCGUUGGGGUAUUGGUAACGCGUCUCCCUCCUAAAGAGAAGAGUGCGGGUUCCAGUCCCGUACGGAACG [C11G A15U G38A C46G G56C] | ≤ 0.5
30 | GUUCCGUUGGGGUAAUGGUCACGGGUCUCCCUCCUAAGGAGAAGACUGCGGGUUCGAAUCCCGUACCGAACG [C11G A20C C24G G58A G67C] | ≤ 0.5
31 | GUUCCGUUGGGGUAAUGGUCACGUGUCUCCCUCCUCAGGAGAAGACAGCGGGUUCGAGUCCCGUACGGAACG [C11G A20C C24U A36C U47A] | 0.61
32 | GUUCCGUUGGGGUAAUGGUGACGCGUCUCCCUUCUAUGGAGAAGACUGCGGGUUCGAGUCCCGUACGGAACG [C11G A20G C33U A37U] | ≤ 0.5
33 | GUUCCGUUGGGGUAAUGGUGACGCGUCUCCCUCCUAAGGAGAAGACUGGGGGUUCGAGUCCCGUACGGAACG [C11G A20G C49G] | ≤ 0.5
34 | GUUCCGUUGGGGUAAUGGUGACGCGUCUCCCUCCUAAGGAGAACACUGCGGGUCCGAGUCCAGUACGGAACG [C11G A20G G44C U54C C62A] | 0.87
35 | GUUCCGUUGGGGUAAUGGUGACGCGUCUCCCACCUAAGGAGAAGACUGCGGGUUCGAGUCCCGUACGGAACG [C11G A20G U32A] | ≤ 0.5
36 | GUUCCGUUGGGGUAAUGGUUACGACUCUCCCUCCUAAGGAGAAGACUGCGGGUUCGAGUCCCGUACGGAGCG [C11G A20U C24A G25C A70G] | ≤ 0.5
37 | GUUCCGUUGGGGUAAUGGUUACGCGUCUAUCUCCUAAGGAGAAGAGUGCGGGUUCGAGUCCCGUACGGAACG [C11G A20U C29A C30U C46G] | ≤ 0.5
38 | GUUCCGUUGGGGUAAUGGUUACGCGUCUCGCUCCUAAGGAGAAGACUGCGGGUUCGAGUCCCGUAUGGAACG [C11G A20U C30G C66U] | ≤ 0.5
